Source: ChEMBL document CHEMBL1137700, “New transition metal ion complexes with benzimidazole-5-carboxylic acid hydrazides with antitumor activity” (Eur J Med Chem, 2009)

Legend:
[1] = test system: A549; experiment: Cytotoxicity against human A549 cells after 72 hrs by Alamar Blue assay; assay type: functional, cell-based; details: A549, 72 h
How it was run: (§1)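 Cells seeded and grown at 37 °C under 5% CO2 for 24 h, then compounds in DMSO added in duplicate wells. Exposure 72 h at 37 °C, then media replaced with fresh media plus AlamarBlue and fluorescence read. Growth was computed from mean fluorescence at time zero, after 72 h with test substance, and after 72 h with vehicle control. IC50 derived.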

[2] = test system: MCF7; experiment: Cytotoxicity against human MCF7 cells after 72 hrs by Alamar Blue assay; assay type: functional, cell-based; details: MCF7, 72 h; how it was run: as §1

SMILES	IC50 [1] [µM]	IC50 [2] [µM]
COC(=O)c1cccc2oc(-c3cccc4oc(-c5ccccc5O)nc34)nc12	2	1.4
CC(C)=NNC(=O)c1cc2nc(C)[nH]c2cc1[N+](=O)[O-]	> 100	> 100
CC(C)=NNC(=O)c1ccc2[nH]c(C)nc2c1	> 100	> 100
Cc1nc2cc(C(=O)N/N=C\c3c[nH]c4ccccc34)c([N+](=O)[O-])cc2[nH]1	> 100	> 100
Cc1nc2cc(C(=O)O)ccc2[nH]1	> 100	> 100
CCOC(=O)c1ccc2[nH]c(C)nc2c1	> 100	62
CCOC(=O)c1cc2nc(C)[nH]c2cc1[N+](=O)[O-]	> 100	> 100
Cc1ccc(/C=N\NC(=O)c2cc3nc(C)[nH]c3cc2[N+](=O)[O-])cc1	73	3
Cc1nc2cc(C(=O)N/N=C\c3ccccn3)c([N+](=O)[O-])cc2[nH]1	> 100	> 100
Cc1nc2cc(C(=O)NN)c([N+](=O)[O-])cc2[nH]1	> 100	> 100
Cc1nc2cc(C(=O)N/N=C\c3ccco3)c([N+](=O)[O-])cc2[nH]1	> 100	81
Cc1nc2cc(C(=O)N/N=C\c3ccc(C)o3)c([N+](=O)[O-])cc2[nH]1	> 100	> 100
CCN1CCN(C(=O)N[C@@H](C(=O)N[C@@H]2C(=O)N3C(C(=O)O)=C(CSc4nnnn4C)CS[C@H]23)c2ccc(O)cc2)C(=O)C1=O [CEFOPERAZONE]	> 100	> 100
CO[C@@]12[C@H](COC(N)=O)C3=C(C(=O)C(C)=C(N)C3=O)N1C[C@@H]1N[C@@H]12 [MITOMYCIN]	0.4	0.2
